{"data": "Experimental data gathered from unrelated publications", "target": "Serine/threonine-protein kinase NLK (NLK, Homo sapiens, UniProt Q9UBE8)", "Sequence (Q9UBE8 1-527, as in one of the studies)": "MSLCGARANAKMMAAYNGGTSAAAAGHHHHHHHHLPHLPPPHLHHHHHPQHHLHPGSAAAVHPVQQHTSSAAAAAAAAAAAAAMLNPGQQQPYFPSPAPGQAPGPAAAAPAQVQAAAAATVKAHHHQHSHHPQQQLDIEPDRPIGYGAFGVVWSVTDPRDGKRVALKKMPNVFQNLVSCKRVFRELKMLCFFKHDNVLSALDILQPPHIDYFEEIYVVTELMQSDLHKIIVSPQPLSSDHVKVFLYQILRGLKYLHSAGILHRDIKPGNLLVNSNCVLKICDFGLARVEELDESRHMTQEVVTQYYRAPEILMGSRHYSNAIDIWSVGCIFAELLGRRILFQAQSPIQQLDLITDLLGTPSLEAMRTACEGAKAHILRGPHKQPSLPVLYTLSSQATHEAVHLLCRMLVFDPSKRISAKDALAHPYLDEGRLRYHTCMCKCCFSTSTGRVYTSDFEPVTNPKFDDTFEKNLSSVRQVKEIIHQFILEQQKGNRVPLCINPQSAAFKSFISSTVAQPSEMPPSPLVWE", "note": "Compare with care: the assays were run in different laboratories."}
{"SMILES": "CN(C)c1ncc(F)c(-c2cnn3ncccc23)n1", "test": "binding", "setting": "1 µM", "remaining binding [%]": 74}
{"SMILES": "O=C(Nc1ccc(Oc2ccc(F)cc2)cc1)N1CCc2ncccc2[C@H]1c1ccc(F)cc1", "test": "cell-free assay, competition with immobilised ligand", "setting": "1 µM", "remaining binding [%]": 87}
{"SMILES": "FC(F)(F)Oc1cccc(-c2cnc3ccc(-c4ccncc4)nn23)c1", "test": "cell-free assay, competition with immobilised ligand", "setting": "5 µM", "remaining binding [%]": 85}
{"SMILES": "COc1ccc2c(c1)O[C@@H](c1ccc(OC)c(OC)c1)C[C@H]2NC(=O)C1(c2ccc3c(c2)OC(F)(F)O3)CC1", "test": "cell-free assay, competition with immobilised ligand", "setting": "1 µM", "remaining binding [%]": 100}
{"SMILES": "O=C(c1ccc(Nc2ncc(Cl)c(-c3cc4ccccc4s3)n2)cc1)N1CCC(N2CCCC2)CC1", "test": "binding, competition with immobilised ligand", "setting": "1 µM", "remaining binding [%]": 72}
{"SMILES": "COc1ncc2cc3ccccc3nc2c1C#N", "test": "binding, competition with immobilised ligand", "setting": "5 µM", "remaining binding [%]": 100}
{"SMILES": "N[C@H]1CCN(c2nccc(-c3cnn4ncccc34)n2)C1", "test": "binding", "setting": "1 µM", "remaining binding [%]": 76}
{"SMILES": "CN(C)c1ncnc(-c2ccc3nc(Nc4cc(CN5CCN(C(=O)CC(F)(F)F)CC5)ccn4)[nH]c3c2)c1Cl", "test": "cell-free assay, competition with immobilised ligand", "setting": "1 µM", "remaining binding [%]": 88}
{"SMILES": "Cc1cnn2ncc(-c3ccnc(N(C)C)n3)c2c1", "test": "binding", "setting": "1 µM", "remaining binding [%]": 100}
{"SMILES": "C[C@@H]1CN(c2cc(-c3nn(C)c4ccc(OC5(C)CC5)cc34)ncn2)C[C@H](C)O1", "test": "cell-free assay, competition with immobilised ligand", "setting": "1 µM", "remaining binding [%]": 96}
{"SMILES": "O=C(NCCCN1CCOCC1)c1ccc(Nc2ncc(Cl)c(-c3ccc(Cl)s3)n2)cc1", "test": "binding, competition with immobilised ligand", "setting": "1 µM", "remaining binding [%]": 100}
{"SMILES": "COc1cnc(Nc2cccc(S(N)(=O)=O)c2)nc1N1CCN(c2ccccc2)CC1", "test": "binding, competition with immobilised ligand", "setting": "1 µM", "remaining binding [%]": 96}
{"SMILES": "CC1CCCN1c1nccc(-c2cnn3ncccc23)n1 (stereo not shown)", "test": "binding", "setting": "1 µM", "remaining binding [%]": 78}
{"SMILES": "C[C@H](c1cccc(C#N)c1)n1cc(Cl)cc(C(N)=O)c1=N", "test": "cell-free assay, competition with immobilised ligand", "setting": "1 µM", "remaining binding [%]": 44}
{"SMILES": "CN(C)c1nccc(-c2cnc3ncccn23)n1", "test": "binding", "setting": "1 µM", "remaining binding [%]": 74}
{"SMILES": "CO[C@@H](C)c1c(Nc2ccc([C@@H](N(C)C(=O)C3CCS(=O)(=O)CC3)C(F)(F)F)cc2)cnc2cc(Cl)nn12", "test": "cell-free assay, competition with immobilised ligand", "setting": "1 µM", "remaining binding [%]": 84}
{"SMILES": "CN(c1nccc(-c2cnn3ncccc23)n1)C1CC1", "test": "binding", "setting": "1 µM", "remaining binding [%]": 77}
{"SMILES": "CN([C@@H]1CCc2c(CC(=O)O)c3cc(S(C)(=O)=O)ccc3n2C1)S(=O)(=O)c1ccc(F)cc1", "test": "cell-free assay, competition with immobilised ligand", "setting": "1 µM", "remaining binding [%]": 100}
{"SMILES": "CCN1CCN(Cc2ccc(C(=O)Nc3ccc(C)c(Oc4ccc5c(c4)CC(=O)N5)c3)cc2C(F)(F)F)CC1", "test": "binding, competition with immobilised ligand", "setting": "1 µM", "remaining binding [%]": 79}
{"SMILES": "Cc1cnc(Nc2ccc(C(=O)N3CCC(N4CCCC4)CC3)cc2)nc1-c1cc2ccccc2s1", "test": "binding, competition with immobilised ligand", "setting": "1 µM", "remaining binding [%]": 69}
{"SMILES": "C[C@H]1CCN(c2nccc(-c3cnn4ncccc34)n2)C1", "test": "binding", "setting": "1 µM", "remaining binding [%]": 100}
{"SMILES": "O=C(NCC1CCOCC1)c1n[nH]cc1NC(=O)c1c(F)cccc1F", "test": "binding, competition with immobilised ligand", "setting": "1 µM", "remaining binding [%]": 85}
